Assay results from ChEMBL document CHEMBL1649247, “Fluoroquinolone resistance in Mycobacterium tuberculosis and mutations in gyrA and gyrB” (2009).
In brackets after ≈: the same amount, converted by molar mass. Activity calls are given as the source filed them. No cut-off for these calls is given here.

Columns and labels:
[1] = system: Mycobacterium tuberculosis; assay: Antimycobacterial activity against multidrug-resistant Mycobacterium tuberculosis 08-0785 harboring gyrA Ala90Val mutant gene by resazurin microtiter assay; type: functional
Outline: (§1)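 MIC was read by resazurin microtiter assay against ofloxacin, moxifloxacin and gatifloxacin. Isolates were used as fresh Löwenstein-Jensen subcultures kept at 37°C for no longer than 4 weeks.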

[2] = system: Mycobacterium tuberculosis; assay: Antimycobacterial activity against multidrug-resistant Mycobacterium tuberculosis 08-0791 harboring gyrA Ala90Val mutant gene by resazurin microtiter assay; type: functional; outline: as §1
[3] = system: Mycobacterium tuberculosis; assay: Antimycobacterial activity against multidrug-resistant Mycobacterium tuberculosis 99-1914 harboring gyrA Asp94Gly mutant gene by resazurin microtiter assay; type: functional; outline: as §1
[4] = system: Mycobacterium tuberculosis; assay: Antimycobacterial activity against Mycobacterium tuberculosis 02-1975 harboring gyrA Asp94Gly mutant gene by resazurin microtiter assay; type: functional
Outline: (§2)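 Isolates taken from fresh Löwenstein-Jensen subcultures grown at 37°C for at most 4 weeks. Drug stocks 1 mg/ml in 0.1 N NaOH, filter sterilized, stored at −20°C less than 2 months. MIC read by resazurin microtiter assay following a previously described protocol.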

[5] = system: Mycobacterium tuberculosis; assay: Antimycobacterial activity against multidrug-resistant Mycobacterium tuberculosis 08-0744 harboring gyrA Asp94Tyr mutant gene by resazurin microtiter assay; type: functional; outline: as §1
[6] = system: Mycobacterium tuberculosis; assay: Antimycobacterial activity against multidrug-resistant Mycobacterium tuberculosis 01-0172 harboring gyrA Asp94Ala mutant gene by resazurin microtiter assay; type: functional; outline: as §2
[7] = system: Mycobacterium tuberculosis; assay: Antimycobacterial activity against multidrug-resistant Mycobacterium tuberculosis 04-0519 harboring gyrA Ala90Val and Asp94Asn mutant gene by resazurin microtiter assay; type: functional; outline: as §1
[8] = system: Mycobacterium tuberculosis; assay: Antimycobacterial activity against Mycobacterium tuberculosis 08-0787 harboring gyrA Asp94His mutant gene and deletion of codons 678 and 679 in gyrB mutant gene by resazurin microtiter assay; type: functional; outline: as §2
[9] = system: Mycobacterium tuberculosis; assay: Antimycobacterial activity against Mycobacterium tuberculosis 08-0745 harboring gyrA Asp89Asn mutant gene by resazurin microtiter assay; type: functional; outline: as §2
[10] = system: Mycobacterium tuberculosis; assay: Antimycobacterial activity against multidrug-resistant Mycobacterium tuberculosis 01-2834 by resazurin microtiter assay; type: functional; outline: as §2
[11] = system: Mycobacterium tuberculosis; assay: Antimycobacterial activity against Mycobacterium tuberculosis 08-0769 harboring gyrA putative promoter mutant gene by resazurin microtiter assay; type: functional; outline: as §2
[12] = system: Mycobacterium tuberculosis; assay: Antimycobacterial activity against multidrug-resistant Mycobacterium tuberculosis 08-0779 by resazurin microtiter assay; type: functional; outline: as §1
[13] = system: Mycobacterium tuberculosis; assay: Antimycobacterial activity against Mycobacterium tuberculosis 00-0715 harboring gyrA Ala90Val mutant gene assessed as microbial susceptibility by agar proportion method; type: functional, organism-based
Outline: (§3)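 Clinical isolates freshly subcultured on Löwenstein-Jensen medium, held at 37°C no longer than 4 weeks. Fluoroquinolone stocks 1 mg/ml in 0.1 N NaOH, filter sterilized, kept at −20°C under 2 months. Standard proportion method on 7H11 agar; breakpoints 2 mg/liter ofloxacin, 0.5 mg/liter moxifloxacin and gatifloxacin; scored susceptible or resistant.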

[14] = system: Mycobacterium tuberculosis; assay: Antimycobacterial activity against multidrug-resistant Mycobacterium tuberculosis 03-0738 harboring gyrA Ala90Val mutant gene assessed as microbial susceptibility by agar proportion method; type: functional, organism-based
Outline: (§4)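 Clinical isolates freshly subcultured on Löwenstein-Jensen medium at 37°C for no more than 4 weeks. Susceptibility by standard proportion method on 7H11 agar at breakpoints of 2 mg/liter ofloxacin and 0.5 mg/liter moxifloxacin and gatifloxacin. Drug stocks 1 mg/ml in 0.1 N NaOH, filter sterilized, held at −20°C under 2 months. Isolates scored susceptible or resistant.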

[15] = system: Mycobacterium tuberculosis; assay: Antimycobacterial activity against multidrug-resistant Mycobacterium tuberculosis 02-2934 harboring gyrA Ala90Val mutant gene assessed as microbial susceptibility by agar proportion method; type: functional, organism-based; outline: as §3
[16] = system: Mycobacterium tuberculosis; assay: Antimycobacterial activity against multidrug-resistant Mycobacterium tuberculosis 01-1647 harboring gyrA Ala90Val mutant gene assessed as microbial susceptibility by agar proportion method; type: functional, organism-based; outline: as §3
[17] = system: Mycobacterium tuberculosis; assay: Antimycobacterial activity against multidrug-resistant Mycobacterium tuberculosis 08-0785 harboring gyrA Ala90Val mutant gene assessed as microbial susceptibility by agar proportion method; type: functional, organism-based; outline: as §4
[18] = system: Mycobacterium tuberculosis; assay: Antimycobacterial activity against multidrug-resistant Mycobacterium tuberculosis 08-0797 harboring gyrA Ala90Val mutant gene assessed as microbial susceptibility by agar proportion method; type: functional, organism-based; outline: as §4
[19] = system: Mycobacterium tuberculosis; assay: Antimycobacterial activity against Mycobacterium tuberculosis 02-1975 harboring gyrA Asp94Gly mutant gene assessed as microbial susceptibility by agar proportion method; type: functional, organism-based; outline: as §3
[20] = system: Mycobacterium tuberculosis; assay: Antimycobacterial activity against multidrug-resistant Mycobacterium tuberculosis 01-2230 harboring gyrA Asp94Gly mutant gene assessed as microbial susceptibility by agar proportion method; type: functional, organism-based; outline: as §3
[21] = system: Mycobacterium tuberculosis; assay: Antimycobacterial activity against multidrug-resistant Mycobacterium tuberculosis 08-0810 harboring gyrA Asp94Tyr mutant gene assessed as microbial susceptibility by agar proportion method; type: functional, organism-based; outline: as §4
[22] = system: Mycobacterium tuberculosis; assay: Antimycobacterial activity against multidrug-resistant Mycobacterium tuberculosis 02-2399 harboring gyrA Asp94Tyr mutant gene assessed as microbial susceptibility by agar proportion method; type: functional, organism-based; outline: as §3
[23] = system: Mycobacterium tuberculosis; assay: Antimycobacterial activity against multidrug-resistant Mycobacterium tuberculosis 02-0319 harboring gyrA Asp94Ala mutant gene assessed as microbial susceptibility by agar proportion method; type: functional, organism-based; outline: as §3
[24] = system: Mycobacterium tuberculosis; assay: Antimycobacterial activity against Mycobacterium tuberculosis 08-0787 harboring gyrA Asp94His mutant gene assessed as microbial susceptibility and deletion of codons 678 and 679 in gyrB mutant gene assessed as microbial susceptibility by agar proportion method; type: functional, organism-based; outline: as §3
[25] = system: Mycobacterium tuberculosis; assay: Antimycobacterial activity against Mycobacterium tuberculosis 08-0745 harboring gyrA Asp89Asn mutant gene assessed as microbial susceptibility by agar proportion method; type: functional, organism-based; outline: as §3
[26] = system: Mycobacterium tuberculosis; assay: Antimycobacterial activity against Mycobacterium tuberculosis 08-0771 harboring gyrA putative promoter mutant gene assessed as microbial susceptibility by agar proportion method; type: functional, organism-based; outline: as §3
[27] = system: Mycobacterium tuberculosis; assay: Antimycobacterial activity against multidrug-resistant Mycobacterium tuberculosis 08-0777 assessed as microbial susceptibility by agar proportion method; type: functional, organism-based; outline: as §4
[28] = system: Mycobacterium tuberculosis; assay: Antimycobacterial activity against multidrug-resistant Mycobacterium tuberculosis 02-2934 harboring gyrA Ala90Val mutant gene by resazurin microtiter assay; type: functional; outline: as §2
[29] = system: Mycobacterium tuberculosis; assay: Antimycobacterial activity against multidrug-resistant Mycobacterium tuberculosis 01-0930 harboring gyrA Ala90Val mutant gene by resazurin microtiter assay; type: functional; outline: as §2
[30] = system: Mycobacterium tuberculosis; assay: Antimycobacterial activity against multidrug-resistant Mycobacterium tuberculosis 08-0757 harboring gyrA Ala90Val mutant gene by resazurin microtiter assay; type: functional; outline: as §1

COc1c(N2CCNC(C)C2)c(F)cc2c(=O)c(C(=O)O)cn(C3CC3)c12 (stereo not drawn) [GATIFLOXACIN]
MIC [1]: 1 mg/L (≈ 2.66 µM) | MIC [2]: 0.25 mg/L (≈ 0.666 µM) | MIC [3]: 1 mg/L (≈ 2.66 µM) | MIC [4]: 1 mg/L (≈ 2.66 µM) | MIC [5]: 1 mg/L (≈ 2.66 µM) | MIC [6]: 0.25 mg/L (≈ 0.666 µM) | MIC [7]: >4 mg/L | MIC [8]: 1 mg/L (≈ 2.66 µM) | MIC [9]: 1 mg/L (≈ 2.66 µM) | MIC [10]: 0.5 µg/mL (≈ 1.33 µM) | MIC [11]: 0.125 mg/L (≈ 0.333 µM) | MIC [12]: ≤ 0.062 µg/mL | Activity [13]: inactive | Activity [14]: inactive | Activity [15]: inactive | Activity [16]: inactive | Activity [17]: inactive | Activity [18]: inactive | Activity [19]: inactive | Activity [20]: inactive | Activity [21]: inactive | Activity [22]: inactive | Activity [23]: inactive | Activity [24]: inactive | Activity [25]: inactive | Activity [26]: Active | Activity [27]: Active | MIC [28]: 0.25 mg/L (≈ 0.666 µM) | MIC [29]: 0.5 mg/L (≈ 1.33 µM) | MIC [30]: 1 mg/L (≈ 2.66 µM)

COc1c(N2C[C@@H]3CCCN[C@@H]3C2)c(F)cc2c(=O)c(C(=O)O)cn(C3CC3)c12 [MOXIFLOXACIN]
MIC [1]: 2 mg/L (≈ 4.98 µM) | MIC [2]: 0.5 mg/L (≈ 1.25 µM) | MIC [3]: 2 mg/L (≈ 4.98 µM) | MIC [4]: 2 mg/L (≈ 4.98 µM) | MIC [6]: 0.5 mg/L (≈ 1.25 µM) | MIC [7]: >8 mg/L | MIC [8]: 2 mg/L (≈ 4.98 µM) | MIC [9]: 2 mg/L (≈ 4.98 µM) | MIC [10]: 1 µg/mL (≈ 2.49 µM) | MIC [11]: <=0.125 mg/L | MIC [12]: ≤ 0.125 µg/mL | Activity [13]: inactive | Activity [14]: inactive | Activity [15]: inactive | Activity [16]: inactive | Activity [17]: inactive | Activity [18]: inactive | Activity [19]: inactive | Activity [20]: inactive | Activity [21]: inactive | Activity [22]: inactive | Activity [23]: inactive | Activity [24]: inactive | Activity [25]: inactive | Activity [26]: Active | Activity [27]: Active | MIC [28]: 0.25 mg/L (≈ 0.623 µM) | MIC [29]: 0.5 mg/L (≈ 1.25 µM)

CC1COc2c(N3CCN(C)CC3)c(F)cc3c(=O)c(C(=O)O)cn1c23 (stereo not drawn) [OFLOXACIN]
MIC [1]: 8 mg/L (≈ 22.1 µM) | MIC [2]: 4 mg/L (≈ 11.1 µM) | MIC [3]: 8 mg/L (≈ 22.1 µM) | MIC [4]: 8 mg/L (≈ 22.1 µM) | MIC [5]: 8 mg/L (≈ 22.1 µM) | MIC [6]: 4 mg/L (≈ 11.1 µM) | MIC [7]: >32 mg/L | MIC [8]: 4 mg/L (≈ 11.1 µM) | MIC [9]: 4 mg/L (≈ 11.1 µM) | MIC [10]: 4 µg/mL (≈ 11.1 µM) | MIC [11]: 1 mg/L (≈ 2.77 µM) | MIC [12]: 0.5 µg/mL (≈ 1.38 µM) | Activity [13]: inactive | Activity [14]: inactive | Activity [15]: inactive | Activity [16]: inactive | Activity [17]: inactive | Activity [18]: inactive | Activity [19]: inactive | Activity [20]: inactive | Activity [21]: inactive | Activity [22]: inactive | Activity [23]: inactive | Activity [24]: inactive | Activity [25]: inactive | Activity [26]: Active | Activity [27]: Active | MIC [28]: 4 mg/L (≈ 11.1 µM) | MIC [29]: 4 mg/L (≈ 11.1 µM) | MIC [30]: 8 mg/L (≈ 22.1 µM)
